# Compound activity deposited in PubChem BioAssay by Johns Hopkins Ion Channel Center.
# In the library only some 3.5% were active in any assay of this set; here they are far more common.
# MrgX1 allo act: positive allosteric modulators of MrgX1, primary screen, HEK293 cells, Fluo-4 calcium flux. Mas-related G-protein coupled receptor member X1 (Homo sapiens), Q96LB2. FDSS; stronger effect = higher value. B-score at 10 µM. hit rate 0.63% among 310,000. AID 588675, 2011;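 active means plate-corrected calcium response at least 3 library SD above typical, normal starting fluorescence, not activating the receptor alone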;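 further: compound read alongside a low EC10 to EC30 dose of BAM8-22 agonist; peak minus trough fluorescence over baseline measured at the second addition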
# Target sequence (Q96LB2 whole entry, looked up): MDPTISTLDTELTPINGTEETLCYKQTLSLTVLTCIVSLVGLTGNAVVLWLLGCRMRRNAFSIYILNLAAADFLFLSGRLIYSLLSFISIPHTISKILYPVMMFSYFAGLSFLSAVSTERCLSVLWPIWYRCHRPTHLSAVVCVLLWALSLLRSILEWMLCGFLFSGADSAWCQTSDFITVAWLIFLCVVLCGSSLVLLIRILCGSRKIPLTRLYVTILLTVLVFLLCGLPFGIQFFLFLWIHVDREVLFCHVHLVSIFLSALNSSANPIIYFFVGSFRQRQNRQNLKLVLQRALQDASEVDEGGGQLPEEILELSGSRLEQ
# MrgX1 antag: antagonists of human MrgX1 receptor, primary screen, HEK293 cells, Fluo-4 calcium flux; Mas-related G-protein coupled receptor member X1 (Homo sapiens), Q96LB2; BAM8-22 antagonism; stronger effect = lower value; B-score at 10 µM; hit rate 1.3% among 310,000;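 active means calcium-response B-score plate-corrected more than 3 library SD below zero, starting fluorescence within 5 deviations, no agonist response on first addition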;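 further: peak minus trough fluorescence over baseline after final BAM8-22 challenge near maximal dose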
# RGS4 act: RGS4 potentiators or activators, primary screen, cell-based, HEK293 M3R inducible RGS4, calcium flux | carbachol calcium flux Fluo4; stronger effect = lower value | B-score at 10 µM | hit rate 0.92% among 310,000 | AID 463111, 2010;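 active means B-score of the integrated calcium signal more than 4 SD below the library mean, with starting fluorescence not abnormally high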;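 further: negative B-score means reduced calcium response which marks RGS4 activation or potentiation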
#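 test system = HEK293 cells with stable M3R and inducible RGS4 | schedule = recording 10 s baseline at 1 Hz, 100 s post-agonist | technique = Fluo4-AM (2 µM) calcium-flux fluorescence, kinetic read | measure = Agonist-evoked peak-minus-minimum fluorescence over baseline, integrated ratio, B score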
# RGS4 inh: RGS4 inhibitors, primary screen, cell-based, HEK293 M3R inducible RGS4, calcium flux. B-score at 10 µM. hit rate 0.45% among 310,000. Fluo-4 calcium flux; stronger effect = higher value; triggered by carbachol at its EC20. AID 463165, 2010;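 active means B-score, a plate-corrected calcium signal, over three deviations above library mean, with baseline fluorescence within five deviations of library mean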;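 further: RGS4 expression induced by doxycycline in cells with stable M3 receptor; B-score is computed from the integrated fluorescence ratio over baseline after carbachol; higher B-score means a larger calcium signal and so more RGS4 inhibition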
# Target sequence (P49798 whole entry, looked up): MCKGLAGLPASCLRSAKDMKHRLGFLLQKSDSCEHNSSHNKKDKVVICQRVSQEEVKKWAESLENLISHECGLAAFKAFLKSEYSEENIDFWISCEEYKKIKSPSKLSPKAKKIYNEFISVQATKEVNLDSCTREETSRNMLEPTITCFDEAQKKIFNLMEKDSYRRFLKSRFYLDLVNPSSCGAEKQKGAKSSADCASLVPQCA
# MrgX1 ag: agonists of human MrgX1 receptor, primary screen, HEK293 cells, Fluo-4 calcium flux; hit rate 0.44% among 310,000; AID 588627, 2011; Fluo-4 calcium fluorescence, agonist mode; stronger effect = higher value; B-score at 10 µM;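 active means calcium response B-score plate-corrected fluorescence ratio at least 3 library SD, with starting fluorescence B-score inside 5 SD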
#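 Assay system: stable human MrgX1 HEK293 cell line. Quantity: 15,000 cells per well. Schedule: cells plated overnight, dye loaded 0.5 h 37 °C, 0.5 h room temperature. Detection: Fluo-4 NW calcium-flux fluorescence, kinetic read. Read-out basis: peak-minus-minimum fluorescence over baseline, converted to B scores. Control set: positive and negative control wells on each plate.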
# MrgX1 antag conf: MrgX1 receptor antagonists, duplicate retest, confirmation, HEK293 cells, Fluo-4 calcium flux; shares compounds with MrgX1 antag; BAM8-22 calcium flux; stronger effect = lower value; remaining BAM8-22 calcium response % of control (stronger effect = lower value), % at 10 µM; hit rate 19% among 2,300; AID 602420, 2012;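 active means remaining agonist calcium response no higher than 100% minus 3 SD of agonist-only control wells, with starting fluorescence near control levels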;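 further: agonist BAM8-22 given at a near maximal EC90 to ECmax level; peak minus minimum fluorescence divided by baseline after agonist addition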
# HEK293 Ca flux: nonspecific calcium signal in parental HEK293, confirmation, counter-screen for MrgX1 antagonist project, parental HEK293 cells, Fluo-4 calcium flux | Fluo-4 calcium fluorescence, FDSS | hit rate 2% among 4,000 | fluorescence ratio F(max-min)/F0 at 10 µM | AID 624111, 2012 | shares compounds with MrgX1 antag;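 active means duplicate-averaged calcium fluorescence ratio at least three times the standard deviation of buffer wells, a nonspecific response in parental cells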
# HEK293 Ca counter: calcium response in parental HEK293 cells, primary screen, counter-screen for MrgX1 allosteric activator project, cell-based, Fluo-4 calcium flux, duplicate. shares compounds with MrgX1 antag. Fluo-4 fluorescence ratio; stronger effect = higher value. fluorescence ratio F(max-min)/F0 at 10 µM. hit rate 0.4% among 4,000;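 active means calcium fluorescence ratio, averaged over duplicates, at least 3 SD of the buffer-well ratio, meaning a nonspecific response in receptor-free cells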;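 further: untransfected parental HEK293 lacking MrgX1 used as counterscreen for MrgX1 allosteric activators; fluorescence change taken during the second addition on a kinetic imager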
# HEK293 Ca cntr2: calcium response in parental HEK293 cells, primary screen, counter-screen for MrgX1 agonist project, cell-based, Fluo-4 calcium flux, duplicate, agonist mode | shares compounds with MrgX1 antag | Fluo-4 calcium fluorescence (FDSS); stronger effect = higher value | fluorescence ratio F(max-min)/F0 at 10 µM | hit rate 8.7% among 4,000;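 active means calcium fluorescence ratio at least three times the spread of buffer wells, meaning a non-specific response in parental cells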
# * = called active by the depositor; i = inactive; . = no result given.
SMILES,MrgX1 allo act,MrgX1 antag,RGS4 act,RGS4 inh,MrgX1 ag,MrgX1 antag conf,HEK293 Ca flux,HEK293 Ca counter,HEK293 Ca cntr2
Cc1ccc([N+](=O)[O-])cc1S(=O)(=O)NCC1COc2ccccc2O1 (stereo unspecified),i,i,i,i,i,.,.,.,.
Cc1onc(-c2c(F)cccc2Cl)c1C(=O)Nc1nnc(C(F)(F)F)s1,i,-5.1*,i,i,i,85%*,i,i,i
CCOC(=O)Cc1csc(NC(=O)c2c(O)c3c(n(CC(C)C)c2=O)CCCC3)n1,i,-6.8*,i,i,i,81%*,i,i,i
COc1ccc(C(=O)Oc2ccc3c(C)cc(=O)oc3c2C(C)=O)cc1,i,-4.6*,i,i,i,i,i,i,i
CC1(C)CC(=O)c2c(-c3cccs3)n[nH]c2C1,i,-5.4*,i,i,i,i,i,i,i
CC1(c2ccc(OC(F)F)cc2)NC(=O)N(CC(=O)Nc2ccc3c(c2)OCO3)C1=O (stereo unspecified),i,-6.3*,i,i,i,i,i,i,i
O=C(O)CC(C(=O)O)n1nc(-c2ccccc2)cc1-c1ccccc1 (stereo unspecified),i,i,i,i,i,.,.,.,.
Cc1ccc(N(CC(=O)N2CCN(C3CCCCC3)CC2)S(=O)(=O)c2cccnc2)cc1,i,-8.8*,.,.,i,i,i,i,i
O=C(c1ccccc1F)N1CCN(c2cccc(C(F)(F)F)c2)CC1,i,i,i,i,i,.,.,.,.
Cc1cc(NC(=O)Nc2cccc([N+](=O)[O-])c2)no1,i,i,i,i,i,.,.,.,.
CC(NC(=O)COc1ccccc1F)C1CC2CCC1C2 (stereo unspecified),i,i,i,i,i,.,.,.,.
Cc1cccc(NC(=O)c2ccccc2NC(=O)C2CCCCC2)c1C,i,-5*,i,i,i,i,i,i,i
COc1ccccc1NC(=O)NCCN1CCCCC1,i,i,i,i,i,.,.,.,.
Cc1ccc(NC(=S)Nc2ccc(Br)cc2)cc1,i,-5.8*,i,i,i,59%*,i,i,i
CCOC(=O)c1sc(-c2ccc(C(F)(F)F)cc2)nc1O,i,-5.7*,i,i,i,59%*,i,i,i
O=C(Nc1ccc2c(c1)OCO2)c1cnn2c(C(F)(F)F)cc(-c3ccco3)nc12,i,i,.,.,i,.,.,.,.
O=C(NC1CCCCC1)c1ccc(CS(=O)Cc2ccc(Cl)cc2)o1 (stereo unspecified),i,i,i,i,i,.,.,.,.
COc1ccc(C(=O)CSc2nnc(NC(=O)C3CC(=O)N(c4ccccc4C)C3)s2)cc1 (stereo unspecified),i,i,i,i,i,.,.,.,.
CN(C)S(=O)(=O)c1ccc(C(=O)Nc2ccc(S(=O)(=O)NC3=NCCCCC3)cc2)cc1,i,-7.5*,i,i,i,i,i,i,i
COCCCn1c(SC(C)C(=O)NC2CC2)nc2ccccc2c1=O (stereo unspecified),i,i,i,i,i,.,.,.,.
CC(C)(CO)NC(=O)Nc1ccc(Cl)c(Cl)c1,i,-7.7*,i,i,i,i,i,i,i
CCn1c(SCC(=O)c2ccc(Br)cc2)nnc1C(C)NC(=O)Cc1ccc(OC)cc1 (stereo unspecified),i,i,i,i,i,.,.,.,.
c1coc(CNc2c3c(nc4ccccc24)CCC3)c1,i,-5.5*,i,i,i,i,i,i,i
COc1ccc(-c2nc(C3CCCCC3)c3cc(OC)ccc3n2)cc1,i,-5*,i,i,i,i,i,i,i
CC(C)n1c(SCC(=O)Nc2ccc(N3CCOCC3)cc2)nnc1-c1ccco1,i,i,i,i,i,.,.,.,.
SMILES,MrgX1 allo act,MrgX1 antag,RGS4 act,RGS4 inh,MrgX1 ag,MrgX1 antag conf,HEK293 Ca flux,HEK293 Ca counter,HEK293 Ca cntr2
CSc1ccc(CN2CCC(Oc3cccc(C(=O)N4CCCC4)c3)CC2)cc1,i,i,i,i,i,.,.,.,.
O=C(Nc1ccc2oc(-c3cccc4ccccc34)nc2c1)c1ncn[nH]1,i,i,i,i,i,.,.,.,.
CCCn1c(=O)c2c(nc3n2CCCN3CCc2ccc(OC)c(OC)c2)n(C)c1=O,i,-4.8*,i,i,i,i,i,i,i
Cc1ccc(Cl)c(OCC(=O)Nc2cccnc2)c1,i,i,i,i,i,.,.,.,.
COc1cccc(-c2cc(C(=O)N3CCN(C(=O)c4ccco4)CC3)on2)c1,i,i,i,i,i,.,.,.,.
Cc1c(C(=O)N2CCCCCC2)c(S(=O)(=O)Nc2ccc(F)cc2)c(C)n1C,i,i,i,i,i,.,.,.,.
O=C(CSc1ccccn1)Nc1ccc(Br)cn1,i,-5.3*,i,i,i,i,i,i,i
COC(=O)c1cccnc1NC(=S)NC1CCCCC1,i,-4.8*,i,i,i,i,i,i,i
Cc1ccsc1C=C1C(=O)c2ccccc2C1=O,i,i,i,i,i,.,.,.,.
COc1cc2c(cc1NC(=S)Nc1cccc3ccccc13)oc1ccccc12,i,i,i,i,i,.,.,.,.
CC(C)NC(=O)Cn1cc(S(=O)(=O)N2CCCC2)c(S(=O)(=O)N2CCCC2)c1,i,i,i,i,i,.,.,.,.
